For data set [1], the system named is Human immunodeficiency virus 2. The data set is described as follows: Antiviral activity against HIV-2 ROD infected in MT4 cells assessed as protection against virus induced cytotoxicity and measured after 5 days by MTT spectrophotometric assay. Type of data set: functional, organism-based. Conditions: Human immunodeficiency virus 2, ROD, MT4, 120 h.
Data set [2] in a line: Metabolic stability in human liver microsomes assessed as remaining compound at 1 uM after 60 mins in absence of NADPH. Conditions: read-out: Stability. In kind it is ADME, Microsome. A digest of the protocol:
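No-cofactor control: human liver microsomes at 0.5 mg protein/mL in 100 mM phosphate buffer with compound at 1 µM, buffer added in place of NADPH. Incubated 60 min at 37°C with shaking, then quenched with cold ACN containing tolbutamide and labetalol internal standards. Centrifuged, supernatant diluted in water, analysed by LC-MS/MS.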
A general note: Liver microsomes are vesicles of endoplasmic reticulum, rich in cytochrome P450 enzymes.

The subject of data set [3] is Human immunodeficiency virus 1. As to the kind of experiment: Antiviral activity against early stage HIV-1 infected in U87.CD4.CXCR4 cells assessed as viral infection at 60 uM preincubated with virus followed by cell addition and measured after 48 hrs by luciferase based luminometer assay (reference value: 100 +/- 8.4 %). In kind it is functional.
Data set [4] in a line: Cytotoxicity against human MT4 cells assessed as reduction in cell viability after 5 days by MTT assay. Conditions: time 5 day. Type of data set: toxicity, cell-based.
Data set [5] concerns the target T1, Structural capsid protein (Human immunodeficiency virus 1, UniProt Q76129). The data set is described as follows: Binding affinity to HIV-1 NL4-3 hexameric capsid protein by SPR analysis. The method, boiled down:
(§1)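 SPR binding isotherms averaged over 3 replicates, with error bars as SD.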
On the technique in general: In SPR one partner is held on a chip, and binding of the other changes the refractive index at the surface.

Data set [6] in a line: Selectivity index, ratio of CC50 for human MT4 cells to EC50 for HIV-1 IIIB infected in human MT4 cells. Type of data set: toxicity, cell-based. As to conditions: read-out: Ratio CC50/EC50.
In data set [7] the target is Structural capsid protein (Human immunodeficiency virus 1) (UniProt Q76129). The data set is described as follows: Binding affinity to HIV-1 NL4-3 hexameric capsid protein assessed as Koff by SPR analysis. As to conditions: filed as modulator.
The target is the same in data set [8]. The data set is described as follows: Ratio of Kd for HIV-1 NL4-3 monomeric capsid protein to Kd for HIV-1 NL4-3 hexameric capsid protein.
In data set [9] the target is T1, Structural capsid protein. The data set is described as follows: Binding affinity to HIV-1 NL4-3 monomeric capsid protein by SPR analysis. A digest of the protocol: as §1
Data set [10] can be described thus: Metabolic stability in human liver assessed as intrinsic clearance at 1 uM preincubated for 10 mins followed by NADPH addition and measured after 60 mins. As to conditions: read-out: CLH.
The test system of data set [11] is Human immunodeficiency virus 1. As to the kind of experiment: Antiviral activity against HIV-1 IIIB infected in MT4 cells assessed as protection against virus induced cytotoxicity incubated for 5 days by MTT assay. In kind it is functional, organism-based. Conditions: Human immunodeficiency virus 1, IIIB, MT4, 120 h. In general terms: Formazan colour is commonly taken as a measure of viable cells.

A short description of data set [12]: Selectivity index, ratio of CC50 for human MT4 cells to EC50 for HIV-2 ROD infected in human MT4 cells. Type of data set: toxicity, cell-based. Conditions: read-out: Ratio CC50/EC50.
For data set [13], the system named is Human immunodeficiency virus 1. As to the kind of experiment: Antiviral activity against late stage HIV-1 infected in U87.CD4.CXCR4 cells assessed as viral infection at 60 uM preincubated with virus for 48 hrs followed by cell addition and measured after 48 hrs by luciferase based luminometer assay (reference value: 100 +/- 11 %). Type of data set: functional. As to conditions: time 96 hrs.

Data set [14] in a line: Metabolic stability in human liver microsomes assessed as remaining compound at 1 uM after 60 mins in presence of NADPH. Type of data set: ADME, Microsome. Conditions: read-out: Stability. A digest of the protocol:
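Human liver microsomes at 0.5 mg protein/mL in 100 mM potassium phosphate, compound at 1 µM final (0.99% ACN, 0.01% DMSO). After 10 min pre-warming of the microsomes at 37°C, NADPH (1 mM final, in 10 mM MgCl2) was added. Incubated at 37°C with shaking, sampled at 0, 5, 15, 30, 45 and 60 min into cold ACN with internal standards. LC-MS/MS analysis; T1/2 and CLint(mic) (µL/min/mg) from first-order kinetics.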

Data set [15] has as its system Human immunodeficiency virus 1. As to the kind of experiment: Antiviral activity against early stage HIV-1 infected in U87.CD4.CXCR4 cells assessed as viral infection at 1 uM preincubated with virus followed by cell addition and measured after 48 hrs by luciferase based luminometer assay (reference value: 100 +/- 8.4 %). In kind it is functional.
Data set [16] deals with Human immunodeficiency virus 1. As to the kind of experiment: Antiviral activity against late stage HIV-1 infected in U87.CD4.CXCR4 cells assessed as viral infection at 1 uM preincubated with virus for 48 hrs followed by cell addition and measured after 48 hrs by luciferase based luminometer assay (reference value: 100 +/- 11 %). In kind it is functional. Conditions: time 96 hrs.

The test system of data set [17] is Human immunodeficiency virus 1. As to the kind of experiment: Antiviral activity against HIV-1 infected in MT4 cells. Type of data set: functional, organism-based. Conditions: Human immunodeficiency virus 1, MT4.
Data set [18] in a line: Metabolic stability in human microsomes assessed as intrinsic clearance at 1 uM preincubated for 60 mins followed by NADPH addition and measured after 60 mins. Type of data set: ADME, Microsome. Conditions: time 120 min, read-out: CLH.

Experimental findings from ChEMBL document CHEMBL5329160, “Design, synthesis, and mechanistic study of 2-piperazineone-bearing peptidomimetics as novel HIV capsid modulators” (RSC Med Chem, 2023) are described below.

For orientation: EC50 means the concentration that produces a half-maximal response. In general, CC50 refers to the concentration at which the toxic effect on the cells reaches its halfway point. What is called Kd is the equilibrium constant for the complex coming apart. A higher Kd goes with weaker binding.

Structural capsid protein (Human immunodeficiency virus 1), sequence (Q76129 as listed by the source): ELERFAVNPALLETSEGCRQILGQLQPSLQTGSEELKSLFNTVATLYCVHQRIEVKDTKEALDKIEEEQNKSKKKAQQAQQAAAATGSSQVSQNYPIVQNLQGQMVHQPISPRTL
T1 sequence (Q76129 whole entry): as the sequence (Q76129 as listed by the source) above

Turning to `COc1ccc(N(C)C(=O)[C@H](Cc2cc(F)cc(F)c2)NC(=O)CN2CCN(C(=O)c3ccccc3[N+](=O)[O-])CC2=O)cc1`, the values for the 50% effective concentration (EC50) in [1] and in [11] were 6.3 µM and 6 µM, respectively. For the same compound, the figures for the remaining at 1 h, 1 µM in [2] and in [14] were 96% and 0.23%, respectively. Besides, the Activity in data set [3] turned out to be 8.1%; in data set [13] it was 10%. Also, the CC50 at 120 h in data set [4] turned out to be 160 µM. Also, the equilibrium dissociation constant (Kd) in data set [5] was 5.2 µM; in data set [9], 13 µM. In addition, the values for the selectivity ratio in [6] and in data set [12] were 27 and 25, respectively. Further, the K in data set [7] stood at 0.25 s⁻¹. Besides, the Ratio in [8] stood at 2.5. Further, the CLint scaled at 1 µM in data set [10] came to 3.3 mL/min/kg.
For the compound `COc1ccc(N(C)C(=O)[C@H](Cc2cc(F)cc(F)c2)NC(=O)CN2CCN(C(=O)c3ccccc3C(F)(F)F)CC2=O)cc1`, the concentration giving a half-maximal response (EC50) in data set [1] was found to be 5 µM; in data set [11] it was 12 µM. In [4], the CC50 at 120 h came out at 110 µM. Further, the Kd in data set [5] was 5.3 µM; in data set [9], 12 µM. Besides, the selectivity ratio is 9.2 in data set [6] and 22 in data set [12]. In addition, the K in data set [7] was 0.25 s⁻¹. In addition, the Ratio in data set [8] was 2.2.
Take `Cc1[nH]c2ccccc2c1CC(=O)[C@@H](Cc1ccccc1)C(=O)N(C)c1ccccc1`: the Activity in data set [15] is on record as -0.12%; in data set [16] it was 150%. Further, the 50% effective concentration (EC50) in [1] is 4.2 µM; in data set [11] it was 0.75 µM. For the same compound, the CC50 at 120 h in [4] was determined as 32 µM. The Kd in [5] was determined as 0.16 µM; in data set [9] it was 3.4 µM. Also, in data set [7], the K was determined as 0.018 s⁻¹. Further, in [8], the Ratio amounted to 21.4. Besides, in data set [10], the CLint scaled at 1 µM was 2.6 mL/min/kg. Moreover, the remaining at 1 h, 1 µM in [14] stood at 0%.
For `O=C(O)Cc1ccccc1Nc1c(Cl)cccc1Cl` [DICLOFENAC], the CLint scaled at 1 µM in [10] came to 3.3 mL/min/kg.
Take `CC(C)(C#Cc1ccc(-c2ccc(Cl)c3c(NS(C)(=O)=O)nn(CC(F)(F)F)c23)c([C@H](Cc2cc(F)cc(F)c2)NC(=O)Cn2nc(C(F)(F)F)c3c2C(F)(F)[C@@H]2C[C@H]32)n1)S(C)(=O)=O`: in data set [17], the 50% effective concentration (EC50) was 0.000105 µM.
Take `COc1ccc(N(C)C(=O)[C@H](Cc2ccccc2)NC(=O)CN2CCN(C(=O)c3ccccc3[N+](=O)[O-])CC2=O)cc1`: the figures for the EC50 in data set [1] and in data set [11] were 2.5 µM and 22 µM, respectively. For the same compound, the CC50 at 120 h in data set [4] amounted to 180 µM. For the same compound, the results for the selectivity ratio in [6] and in data set [12] were 8.2 and 72, respectively.
On to `COc1ccc(N(C)C(=O)[C@H](Cc2cc(F)cc(F)c2)NC(=O)CN2CCN(C(=O)c3ccc(C(F)(F)F)cc3)CC2=O)cc1`, for which the EC50 in data set [1] and in data set [11] was more than 18 µM in each case. For the same compound, the CC50 at 120 h in data set [4] was 18 µM. For the same compound, the selectivity ratio in [6] and in data set [12] was less than 1 throughout.
With `COc1ccc(N(C)C(=O)[C@H](Cc2cc(F)cc(F)c2)NC(=O)CN2CCN(C(=O)c3ccc([N+](=O)[O-])cc3)CC2=O)cc1`, the concentration giving a half-maximal response (EC50) in [1] and in [11] was more than 18 µM throughout. Also, in [4], the CC50 at 120 h stood at 18 µM. Besides, the selectivity ratio in data set [6] and in data set [12] was less than 1 throughout.
`C[C@]12CC[C@H]3[C@@H](CCC4=CC(=O)CC[C@@]43C)[C@@H]1CC[C@@H]2O` [TESTOSTERONE]: in data set [18], the microsomal CLint at 1 µM was 83 µL/min/mg. Further, the CLint scaled at 1 µM in [10] worked out at 74 mL/min/kg.
